Experimental findings from ChEMBL document CHEMBL3804799, “Synthesis and Biological Evaluation of Novel σ1 Receptor Ligands for Treating Neuropathic Pain: 6-Hydroxypyridazinones” (J Med Chem, 2016) are described below.

As usually defined, the Ki is the dissociation constant of the complex between target and ligand, obtained from inhibition or displacement. The term ED50 denotes the dose that gives a 50% effect, or the effect in half of the subjects. Usually Cmax stands for the highest concentration seen after dosing. In general, Tmax refers to the time at which the peak concentration occurs. As usually defined, the half-life is how long it takes for the measured level to halve. By inhibition is commonly meant the percentage by which the read-out fell short of the control. The low end stands for little suppression, the high end for strong suppression.

A short description of series [1]: Displacement of [3H]-DTG from Sigma2 receptor in Dunkin Hartley guinea pig brain membrane after 120 mins by liquid scintillation counting analysis in presence of sigma1 blocker (+)-SKF-10047. Also noted: species or system Cavia porcellus. In short, it runs like this:
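Guinea pig brain P2 membranes incubated with 3 nM [³H]-DTG plus 400 nM (+)-SKF-10047 to block σ1 sites, Tris-HCl pH 8.0, 25 °C for 120 min; nonspecific binding with DTG. Filtration on PEI-presoaked GF/B filters, scintillation counting. […] At least three experiments.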
In general terms: Displacement assays read how much labelled ligand stays bound in the presence of the test substance.

Series [2] deals with Rattus norvegicus. Put plainly: Antiallodynic activity in po dosed Sprague-Dawley rat chronic constriction injury-induced neuropathic pain model assessed as inhibition of mechanical allodynia administered as bid on day 15th and 18th post surgery by Von frey test. Type of series: functional. In short, it runs like this: (§1)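 Sciatic nerve CCI in SD rats (Bennett–Xie) under 5% chloral hydrate: four loose 4-0 silk ligatures on the right sciatic nerve, about 1 cm proximal to the trifurcation. Oral dosing in 0.5% methylcellulose (10 mL/kg), twice daily on days 15–18. Testing followed the first dose on day 15 and the last dose on day 18. Mechanical withdrawal threshold by von Frey up–down method, four samplings averaged. 10 rats/group.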

Series [3] deals with Rattus norvegicus. Put plainly: Effect on mechanical allodynia in sham-operated Sprague-Dawley rat at 20 to 80 mg/kg, po administered as bid on days 15th to 18th. Format: ADME, organism-based. To be noted: in vivo. The method in brief:
as §1

In series [4] the test system is Rattus norvegicus. Put plainly: Effect on thermal hypersensitivity in sham-operated Sprague-Dawley rat at 20 to 80 mg/kg, po administered as bid on days 15th to 18th. To be noted: in vivo. Type of series: ADME, organism-based. In short, it runs like this:
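CCI or sham SD rats, 10 per group, dosed orally in 0.5% methylcellulose (10 mL/kg) twice daily on days 15–18. Tested after the first dose on day 15 and the last dose on day 18. Plantar test: after 30 min acclimation on a glass floor, radiant heat was applied under the hind paw and withdrawal latency recorded. 30 s cutoff; mean of four samplings.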

For series [5], the system named is Mus musculus. Nature of the series: Toxicity in Kun Ming mouse assessed as impair in motor coordination at 40 to 160 mg/kg, ig measured after 30 to 120 mins by rotarod test. Type of series: organism-based. As to conditions: in vivo, po. The method in brief: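 Mice were pre-trained; any that could not stay 300 s on the rod at 10 rpm were excluded. Latency to fall from the rod rotating at 10 rpm was recorded 30, 60, 90 and 120 min after intragastric dosing. 8–10 mice per group.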
Background: In the rotarod test animals must keep their balance on a rotating rod.

Series [6] has as its system Mus musculus. Type of series: toxicity, organism-based, Kun Ming. As to conditions: in vivo, po, 160 mg/kg.
Series [7] can be described thus: Cmax in Sprague-Dawley rat at 80 mg/kg, po administered through gavage by LC-MS/MS analysis. Type of series: ADME, organism-based. Also noted: dose 80 mg/kg, route oral. As to conditions: in vivo. The method in brief:
(§2)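 SD rats, n = 3/group. Dosing was either 5 mg/kg iv via tail vein in saline or 80 mg/kg by oral gavage as a suspension in 0.5% methylcellulose. Serial tail-vein blood was drawn into heparinized tubes at 0.5, 1, 2, 3, 4, 5, 6, 8 and 24 h. Plasma was separated, proteins precipitated with acetonitrile, and samples analysed by LC/MS.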

Series [8] in a line: Tmax in Sprague-Dawley rat at 80 mg/kg, po administered through gavage by LC-MS/MS analysis. To be noted: in vivo. Format: ADME, organism-based. The method in brief: as §2
Series [9] in a line: Half life in Sprague-Dawley rat at 80 mg/kg, po administered through gavage by LC-MS/MS analysis. Type of series: ADME, organism-based. As to conditions: in vivo. The method in brief: as §2
Series [10] concerns the target 5-hydroxytryptamine receptor 2A (Rattus norvegicus) (UniProt P14842). Nature of the series: Displacement of [3H]-ketanserin from 5HT2A receptor in rat cerebral cortex at 1 uM after 15 mins by liquid scintillation counting analysis. Format: tissue-based.
Series [11] addresses Histamine H3 receptor (Rattus norvegicus) (UniProt Q9QYN8). Nature of the series: Displacement of [3H]-N-alpha-methylhistamine from H3 receptor in rat cerebral cortex at 1 uM after 30 mins by liquid scintillation counting analysis. Format: tissue-based.
The target of series [12] is Cannabinoid receptor 2 (Homo sapiens) (UniProt P34972). Put plainly: Displacement of [3H]-CP-55940 from human CB2 receptor expressed in HEK cells at 1 uM after 90 mins by liquid scintillation counting analysis. Type of series: cell-based. As to conditions: HEK293.
The target of series [13] is Glutamate NMDA receptor (Rattus norvegicus) (UniProt P35439+Q00959+Q00960+Q00961+Q62645+Q8VHN2+Q9R1M7). Nature of the series: Displacement of [3H]-glycine from NMDA receptor in rat hippocampal membrane at 1 uM after 30 mins by liquid scintillation counting analysis. Type of series: cell membranes. To be noted: Hippocampus.

Molecules are shown by their SMILES.

Sequence of Cannabinoid receptor 2 (Homo sapiens) (P34972 whole entry): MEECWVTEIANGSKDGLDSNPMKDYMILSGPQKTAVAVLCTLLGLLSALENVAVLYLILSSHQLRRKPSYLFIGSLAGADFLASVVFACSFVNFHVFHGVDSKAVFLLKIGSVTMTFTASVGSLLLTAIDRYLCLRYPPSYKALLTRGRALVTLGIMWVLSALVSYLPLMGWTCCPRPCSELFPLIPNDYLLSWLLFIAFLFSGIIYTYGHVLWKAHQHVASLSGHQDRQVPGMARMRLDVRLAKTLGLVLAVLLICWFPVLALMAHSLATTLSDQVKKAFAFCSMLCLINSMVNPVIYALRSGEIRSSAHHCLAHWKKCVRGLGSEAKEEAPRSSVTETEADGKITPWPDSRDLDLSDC
Sequence of 5-hydroxytryptamine receptor 2A (Rattus norvegicus) (P14842 whole entry): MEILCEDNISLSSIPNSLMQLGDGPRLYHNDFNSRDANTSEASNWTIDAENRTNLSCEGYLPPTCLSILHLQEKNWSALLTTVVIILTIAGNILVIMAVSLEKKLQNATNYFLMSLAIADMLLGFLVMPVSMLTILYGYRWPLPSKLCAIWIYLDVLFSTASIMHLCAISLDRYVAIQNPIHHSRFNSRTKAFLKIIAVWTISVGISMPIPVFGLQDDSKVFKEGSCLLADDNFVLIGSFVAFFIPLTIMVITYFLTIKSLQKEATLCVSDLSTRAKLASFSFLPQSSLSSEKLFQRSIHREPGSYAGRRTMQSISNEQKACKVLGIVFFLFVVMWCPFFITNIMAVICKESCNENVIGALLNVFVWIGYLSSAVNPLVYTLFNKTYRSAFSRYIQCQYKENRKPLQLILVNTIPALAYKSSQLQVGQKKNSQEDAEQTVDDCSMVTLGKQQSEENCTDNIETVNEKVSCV
Sequence of Histamine H3 receptor (Rattus norvegicus) (Q9QYN8 whole entry): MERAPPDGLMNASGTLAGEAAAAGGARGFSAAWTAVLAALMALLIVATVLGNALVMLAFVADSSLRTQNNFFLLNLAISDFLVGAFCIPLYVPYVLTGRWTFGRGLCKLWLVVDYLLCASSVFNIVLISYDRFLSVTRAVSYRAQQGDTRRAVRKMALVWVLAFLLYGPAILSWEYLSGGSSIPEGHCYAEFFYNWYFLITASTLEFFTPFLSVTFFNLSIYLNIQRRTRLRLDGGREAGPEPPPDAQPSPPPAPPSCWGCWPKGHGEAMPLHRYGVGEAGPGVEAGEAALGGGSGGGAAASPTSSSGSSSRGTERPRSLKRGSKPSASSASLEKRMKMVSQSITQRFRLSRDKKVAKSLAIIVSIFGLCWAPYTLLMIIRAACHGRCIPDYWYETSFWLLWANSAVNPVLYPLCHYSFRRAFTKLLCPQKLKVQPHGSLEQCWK

Consider `O=c1ccc(OCCCN2CCCCC2)nn1-c1ccc(Cl)c(Cl)c1`, for which the Ki in [1] was determined as 1910 nM. Also, in series [2], the ED50 stood at 40.3 mg/kg. In addition, the Activity result in series [3] was “Non-toxic”; in series [4], “Non-toxic”; in [5] it was “Non-toxic”; in series [6], 16458.3 mm. In series [7], the Cmax was 2920 ng/mL. In addition, in series [8], the Tmax was 19.8 min. In addition, in [9], the half-life is 173 min. Further, the inhibition in series [10], in series [11], in series [12] and in [13] was less than 50% each time.
